# Assay results taken from ChEMBL document CHEMBL3046106, “Synthesis and herbicidal activity of diphenyl ether derivatives containing unsaturated carboxylates” (J Agric Food Chem, 2011).
# Experiments:
# Type in all cases: functional
# [1] = tested on: Digitaria sanguinalis; test: Herbicidal activity against Digitaria sanguinalis (hairy crabgrass) at 200 g/hm2 postemergent application after 2 weeks
# Procedure, shortened: (§1)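 Seedlings grown 14 days in the greenhouse; plants uniform in size and stage were chosen. Test compound in acetone sprayed post-emergence at a carrier volume equivalent to 187 L/ha. Plants returned to the greenhouse and watered; untreated plants served as control. Each species scored visually two weeks after application on a 0–100 scale (0 no activity, 100 total control).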
# [2] = tested on: Abutilon theophrasti; test: Herbicidal activity against Abutilon theophrasti (velvetleaf) at 1000 g/hm2 postemergent application after 2 weeks; procedure, shortened: as §1
# [3] = tested on: Digitaria sanguinalis; test: Herbicidal activity against Digitaria sanguinalis (hairy crabgrass) at 40 g/hm2 postemergent application after 2 weeks; procedure, shortened: as §1
# [4] = tested on: Abutilon theophrasti; test: Herbicidal activity against Abutilon theophrasti (velvetleaf) at 200 g/hm2 postemergent application after 2 weeks; procedure, shortened: as §1
# [5] = tested on: Digitaria sanguinalis; test: Herbicidal activity against Digitaria sanguinalis (hairy crabgrass) at 1000 g/hm2 postemergent application after 2 weeks; procedure, shortened: as §1
# [6] = tested on: Echinochloa crus-galli; test: Herbicidal activity against Echinochloa crus-galli (barnyard grass) at 1000 g/hm2 postemergent application after 2 weeks; procedure, shortened: as §1
# [7] = tested on: Echinochloa crus-galli; test: Herbicidal activity against Echinochloa crus-galli (barnyard grass) at 40 g/hm2 postemergent application after 2 weeks; procedure, shortened: as §1
# [8] = tested on: Abutilon theophrasti; test: Herbicidal activity against Abutilon theophrasti (velvetleaf) at 40 g/hm2 postemergent application after 2 weeks; procedure, shortened: as §1
# [9] = tested on: Echinochloa crus-galli; test: Herbicidal activity against Echinochloa crus-galli (barnyard grass) at 200 g/hm2 postemergent application after 2 weeks; procedure, shortened: as §1
compound,measurement,setting,value
COCCOC(=O)/C=C(\C)OC(=O)c1cc(Oc2ccc(C(F)(F)F)cc2Cl)ccc1[N+](=O)[O-],Activity,[1],35%
same,Activity,[2],100%
same,Activity,[3],30%
same,Activity,[4],100%
same,Activity,[5],75%
same,Activity,[6],80%
same,Activity,[7],20%
same,Activity,[8],98%
same,Activity,[9],30%
C=C(C(=O)OCC)C(C)OC(=O)c1cc(Oc2ccc(C(F)(F)F)cc2Cl)ccc1Cl (stereo not drawn),Activity,[1],35%
same,Activity,[2],100%
same,Activity,[3],0%
same,Activity,[4],75%
same,Activity,[5],40%
same,Activity,[6],95%
same,Activity,[7],0%
same,Activity,[8],5%
same,Activity,[9],20%
CCOC(=O)/C(C)=C(\C)OC(=O)c1cc(Oc2ccc(C(F)(F)F)cc2Cl)ccc1Cl,Activity,[1],25%
same,Activity,[2],100%
same,Activity,[3],0%
same,Activity,[4],90%
same,Activity,[5],30%
same,Activity,[6],25%
same,Activity,[7],0%
same,Activity,[8],5%
same,Activity,[9],20%
C=C(C(=O)OCC)C(C)OC(=O)c1cc(Oc2ccc(C(F)(F)F)cc2Cl)ccc1[N+](=O)[O-] (stereo not drawn),Activity,[1],70%
same,Activity,[2],100%
same,Activity,[3],25%
same,Activity,[4],50%
same,Activity,[5],90%
same,Activity,[6],30%
same,Activity,[7],10%
same,Activity,[8],5%
same,Activity,[9],20%
CCOC(=O)/C=C/COC(=O)c1cc(Oc2ccc(C(F)(F)F)cc2Cl)ccc1Cl,Activity,[1],30%
same,Activity,[2],100%
same,Activity,[3],20%
same,Activity,[4],100%
same,Activity,[5],70%
same,Activity,[6],85%
same,Activity,[7],15%
same,Activity,[8],98%
same,Activity,[9],45%
C=C(COC(=O)c1cc(Oc2ccc(C(F)(F)F)cc2Cl)ccc1Cl)C(=O)OCCC,Activity,[1],30%
same,Activity,[2],100%
same,Activity,[3],10%
same,Activity,[4],100%
same,Activity,[5],35%
same,Activity,[6],75%
same,Activity,[7],5%
same,Activity,[8],20%
same,Activity,[9],10%
CCOC(=O)/C=C(\C)COC(=O)c1cc(Oc2ccc(C(F)(F)F)cc2Cl)ccc1[N+](=O)[O-],Activity,[1],10%
same,Activity,[2],100%
same,Activity,[3],10%
same,Activity,[4],100%
same,Activity,[5],20%
same,Activity,[6],35%
same,Activity,[7],5%
same,Activity,[8],90%
same,Activity,[9],20%
C=CCOC(=O)/C=C(\C)OC(=O)c1cc(Oc2ccc(C(F)(F)F)cc2Cl)ccc1[N+](=O)[O-],Activity,[1],5%
same,Activity,[2],40%
same,Activity,[4],0%
same,Activity,[5],35%
same,Activity,[6],25%
same,Activity,[9],5%
CCOC(=O)/C=C(/OC(=O)c1cc(Oc2ccc(C(F)(F)F)cc2Cl)ccc1[N+](=O)[O-])C(F)(F)F,Activity,[1],0%
same,Activity,[2],60%
same,Activity,[4],0%
same,Activity,[5],50%
same,Activity,[6],35%
same,Activity,[9],0%
CCOC(=O)/C=C(\C)OC(=O)c1cc(Oc2ccc(C(F)(F)F)cc2Cl)ccc1Cl,Activity,[1],20%
same,Activity,[3],10%
same,Activity,[5],25%
same,Activity,[6],95%
same,Activity,[7],0%
same,Activity,[9],20%
CC/C(=C\C(=O)OC)OC(=O)c1cc(Oc2ccc(C(F)(F)F)cc2Cl)ccc1[N+](=O)[O-],Activity,[1],5%
same,Activity,[2],10%
same,Activity,[4],0%
same,Activity,[5],15%
same,Activity,[6],35%
same,Activity,[9],0%
CCC/C(=C\C(=O)OCC)OC(=O)c1cc(Oc2ccc(C(F)(F)F)cc2Cl)ccc1[N+](=O)[O-],Activity,[1],5%
same,Activity,[2],0%
same,Activity,[4],0%
same,Activity,[5],15%
same,Activity,[6],35%
same,Activity,[9],5%
